Counter-ions that a name gives are not always drawn. Activity calls are given as the source filed them. The rule behind the calls is not given here.
Legend:
MDA-MB-231 [1] = test: Cytotoxicity against triple-negative human MDA-MB-231 cells assessed as growth inhibition after 24 hrs by MTT assay; assay type: functional, cell-based; conditions: MDA-MB-231, 24 h
MDA-MB-231 [2] = test: Induction of apoptosis in triple-negative human MDA-MB-231 cells assessed as dead cells at 10 mM after 24 hrs by annexin V-FITC/propidium iodide staining-based flow cytometric analysis relative to control; assay type: functional
Procedure, shortened: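 MDA-MB-231 cells grown in DMEM at 37 °C, 5% CO2, then exposed for 24 h to agent dissolved in distilled water. Cells were stained at 1 × 10^6 cells/ml with FITC-annexin V and/or propidium iodide for flow cytometry and read as quadrant dot plots. Lower left is viable, lower right early apoptotic, upper quadrants late apoptotic/necrotic.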

MDA-MB-231 [3] = test: Induction of apoptosis in triple-negative human MDA-MB-231 cells assessed as early apoptotic cells at 10 mM after 24 hrs by annexin V-FITC/propidium iodide staining-based flow cytometric analysis relative to control; assay type: functional
Procedure, shortened: (§1)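 MDA-MB-231 cells treated 24 h at 0.1 or 10 mM were stained with FITC-annexin V and propidium iodide and analyzed by flow cytometry. Quadrants: annexin−/PI− viable; annexin+/PI− early apoptotic; PI+ late apoptotic/necrotic.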

Mus musculus [4] = test: Toxicity in BALB/c athymic nude mouse xenografted with triple-negative human MDA-MB-231 cells assessed as body weight change at 500 mg/kg, po qd measured for 35 days relative to vehicle-treated control; assay type: organism-based; design: dose 500 mg/kg, route oral; conditions: in vivo, 840 h
Procedure, shortened: (§2)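 MDA-MB-231 s.c. xenograft in nude mice (n = 6), dosed orally by gavage once daily for 35 days at 25–100 or 500 mg/kg. Body weights were recorded three times weekly and compared with vehicle-treated mice.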

Hs-578T [5] = test: Cytotoxicity against triple-negative human Hs578T cells assessed as growth inhibition after 24 hrs by MTT assay; assay type: functional, cell-based
MDA-MB-231 [6] = test: Induction of apoptosis in triple-negative human MDA-MB-231 cells assessed as apoptotic cells at 10 mM after 24 hrs by annexin V-FITC/propidium iodide staining-based flow cytometric analysis relative to control; assay type: functional; procedure, shortened: as §1
MDA-MB-231 [7] = test: Induction of apoptosis in triple-negative human MDA-MB-231 cells assessed as viable cells at 10 mM after 24 hrs by annexin V-FITC/propidium iodide staining-based flow cytometric analysis relative to control; assay type: functional; conditions: MDA-MB-231, 24 h, read-out: Activity; procedure, shortened: as §1
MDA-MB-231 [8] = test: Ratio of compound activity to metformin activity for tumor growth inhibition of triple-negative human MDA-MB-231 cells xenografted in BALB/c athymic nude mouse; assay type: functional
MDA-MB-231 [9] = test: Antitumor activity against triple-negative human MDA-MB-231 cells xenografted in BALB/c athymic nude mouse assessed as tumor growth inhibition at 50 mg/kg, po qd measured for 35 days relative to vehicle-treated control; assay type: functional; conditions: MDA-MB-231, 840 h, read-out: TGI
Procedure, shortened: (§3)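 MDA-MB-231 cells (5 × 10^6 in 0.1 mL serum-free medium) were injected s.c. into the right lower flank of nude mice. At tumor volumes of 100–130 mm³, mice (n = 6) received oral gavage once daily for 35 days at 25, 50, 100 or 500 mg/kg. Caliper volumes, (length × width²)/2, were taken three times weekly. Inhibition was calculated versus the vehicle group.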

Hs-578T [10] = test: Ratio of compound activity to metformin activity for inhibition of triple-negative human Hs578T cells invasiveness; assay type: functional
[11] = biological target: 5'-AMP-activated protein kinase catalytic subunit alpha-2 (Homo sapiens) (UniProt P54646); test: Ratio of compound activity to metformin activity for activation of AMPK in triple-negative human […] cells; assay type: cell-based
MDA-MB-231 [12] = test: Induction of apoptosis in triple-negative human MDA-MB-231 cells assessed as early apoptotic cells at 0.1 mM after 24 hrs by annexin V-FITC/propidium iodide staining-based flow cytometric analysis relative to control; assay type: functional; procedure, shortened: as §1
MDA-MB-231 [13] = test: Induction of apoptosis in triple-negative human MDA-MB-231 cells assessed as viable cells at 0.1 mM after 24 hrs by annexin V-FITC/propidium iodide staining-based flow cytometric analysis relative to control; assay type: functional; conditions: MDA-MB-231, 24 h, read-out: Activity; procedure, shortened: as §1
MDA-MB-231 [14] = test: Antitumor activity against triple-negative human MDA-MB-231 cells xenografted in BALB/c athymic nude mouse assessed as tumor growth inhibition at 25 mg/kg, po qd measured for 35 days relative to vehicle-treated control; assay type: functional; conditions: MDA-MB-231, 840 h, read-out: TGI; procedure, shortened: as §3
Hs-578T [15] = test: Antiinvasive activity against triple-negative human Hs578T cells assessed as downregulation of MMP2 level after 24 hrs by gelatin zymogram assay; assay type: functional, cell-based
Procedure, shortened: (§4)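 Hs578T cells were cultured 24 h in serum-free medium containing compound at 0.05–0.2 mM or 5–20 mM. Gelatinolytic activity of the conditioned medium was resolved by gelatin zymography (MMP-2 72 kDa, MMP-9 92 kDa). Relative band intensities were quantified by densitometry.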

MDA-MB-231 [16] = test: Induction of apoptosis in triple-negative human MDA-MB-231 cells assessed as apoptotic cells at 0.1 mM after 24 hrs by annexin V-FITC/propidium iodide staining-based flow cytometric analysis relative to control; assay type: functional; procedure, shortened: as §1
[17] = biological target: 5'-AMP-activated protein kinase catalytic subunit alpha-2 (Homo sapiens) (UniProt P54646); test: Activation of AMPK in triple-negative human […] cells at 0.2 mM after 24 hrs by immunoblot analysis; assay type: cell-based
Procedure, shortened: (§5)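 Hs578T cells exposed to compound for 24 h at 0.05–0.2 mM or 5–20 mM. Lysates were made in Triton X-100 buffer (pH 7.4, NaF, EGTA, DTT, Na3VO4, protease inhibitors) and run on 10% SDS–PAGE. Immunoblots were probed with anti-phospho AMPK or anti-phospho mTOR antibody.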

Mus musculus [18] = test: Toxicity in BALB/c athymic nude mouse xenografted with triple-negative human MDA-MB-231 cells assessed as body weight change at 25 to 100 mg/kg, po qd measured for 35 days relative to vehicle-treated control; assay type: organism-based; design: dose 25-100 mg/kg, route oral; conditions: in vivo, 840 h; procedure, shortened: as §2
Hs-578T [19] = test: Antiinvasive activity against triple-negative human Hs578T cells assessed as downregulation of MMP2 level by immunoblot analysis; assay type: functional, cell-based
Hs-578T [20] = test: Antiinvasive activity against triple-negative human Hs578T cells assessed as downregulation of MMP9 level at 0.05 to 0.2 mM after 24 hrs by gelatin zymogram assay; assay type: functional, cell-based; procedure, shortened: as §4
[21] = biological target: Serine/threonine-protein kinase mTOR (Homo sapiens) (UniProt P42345); test: Ratio of compound activity to metformin activity for inhibition of mTOR phosphorylation in triple-negative human […] cells; assay type: cell-based
MDA-MB-231 [22] = test: Induction of apoptosis in triple-negative human MDA-MB-231 cells assessed as dead cells at 0.1 mM after 24 hrs by annexin V-FITC/propidium iodide staining-based flow cytometric analysis relative to control; assay type: functional
Procedure, shortened: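 MDA-MB-231 cells grown in DMEM at 37 °C, 5% CO2, then exposed for 24 h to agent dissolved in DMSO. Cells were stained at 1 × 10^6 cells/ml with FITC-annexin V and/or propidium iodide and analysed by flow cytometry as quadrant dot plots. Lower left is viable, lower right early apoptotic, upper right/left late apoptotic/necrotic (membrane integrity lost).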

Hs-578T [23] = test: Antiinvasive activity against triple-negative human Hs578T cells at 0.2 mM after 17 hrs by light microscopic analysis relative to control; assay type: functional
Procedure, shortened: (§6)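 Transwell invasion with polycarbonate filters. 5 × 10^4 Hs578T cells were placed in the upper chamber with drug, and the lower chamber held serum-free medium with 0.1% BSA plus drug. After 17 h, cells invaded to the filter underside were counted by light microscopy (400×) in 13 fields per filter. Each sample was run in triplicate.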

Hs-578T [24] = test: Ratio of metformin IC50 to compound IC50 for triple-negative human Hs578T cells; assay type: functional
Procedure, shortened: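 Hs578T cells were exposed to compounds for 24 h and viability was read by MTT (4 h, formazan dissolved in DMSO, OD 540 nm), in triplicate. The ratio uses IC50 values from this assay.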

MDA-MB-231 [25] = test: Antitumor activity against triple-negative human MDA-MB-231 cells xenografted in BALB/c athymic nude mouse assessed as tumor growth inhibition at 100 mg/kg, po qd measured for 35 days relative to vehicle-treated control; assay type: functional; conditions: MDA-MB-231, 840 h, read-out: TGI; procedure, shortened: as §3
[26] = biological target: Serine/threonine-protein kinase mTOR (Homo sapiens) (UniProt P42345); test: Inhibition of mTOR phosphorylation in triple-negative human […] cells at 0.2 mM after 24 hrs by immunoblot analysis; assay type: cell-based; procedure, shortened: as §5
Hs-578T [27] = test: Antiinvasive activity against triple-negative human Hs578T cells after 17 hrs by light microscopic analysis; assay type: functional, cell-based
Procedure, shortened: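 Transwell filter invasion assay; serum-free medium with 0.1% BSA plus drug in the lower chamber, 5 × 10⁴ Hs578T cells plus drug in the upper chamber. Invaded cells on the underside of the filter counted by light microscopy at 400× after 17 h, thirteen fields per filter, each sample in triplicate. Hs578T cultured in DMEM at 37 °C, 5% CO₂.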

Hs-578T [28] = test: Antiinvasive activity against triple-negative human Hs578T cells at 5 mM after 17 hrs by light microscopic analysis relative to control; assay type: functional
[29] = biological target: Serine/threonine-protein kinase mTOR (Homo sapiens) (UniProt P42345); test: Inhibition of mTOR phosphorylation in triple-negative human […] cells at 20 mM after 24 hrs by immunoblot analysis; assay type: cell-based; procedure, shortened: as §5
Hs-578T [30] = test: Antiinvasive activity against triple-negative human Hs578T cells assessed as downregulation of MMP9 level at 5 to 20 mM after 24 hrs by gelatin zymogram assay; assay type: functional, cell-based; procedure, shortened: as §4
Hs-578T [31] = test: Antiinvasive activity against triple-negative human Hs578T cells at 10 mM after 17 hrs by light microscopic analysis; assay type: functional, cell-based; procedure, shortened: as §6
Hs-578T [32] = test: Antiinvasive activity against triple-negative human Hs578T cells at 20 mM after 17 hrs by light microscopic analysis; assay type: functional, cell-based; procedure, shortened: as §6
[33] = biological target: 5'-AMP-activated protein kinase catalytic subunit alpha-2 (Homo sapiens) (UniProt P54646); test: Activation of AMPK in triple-negative human […] cells at 20 mM after 24 hrs by immunoblot analysis; assay type: cell-based; procedure, shortened: as §5

Sequence of 5'-AMP-activated protein kinase catalytic subunit alpha-2 (Homo sapiens) (P54646 whole entry, looked up): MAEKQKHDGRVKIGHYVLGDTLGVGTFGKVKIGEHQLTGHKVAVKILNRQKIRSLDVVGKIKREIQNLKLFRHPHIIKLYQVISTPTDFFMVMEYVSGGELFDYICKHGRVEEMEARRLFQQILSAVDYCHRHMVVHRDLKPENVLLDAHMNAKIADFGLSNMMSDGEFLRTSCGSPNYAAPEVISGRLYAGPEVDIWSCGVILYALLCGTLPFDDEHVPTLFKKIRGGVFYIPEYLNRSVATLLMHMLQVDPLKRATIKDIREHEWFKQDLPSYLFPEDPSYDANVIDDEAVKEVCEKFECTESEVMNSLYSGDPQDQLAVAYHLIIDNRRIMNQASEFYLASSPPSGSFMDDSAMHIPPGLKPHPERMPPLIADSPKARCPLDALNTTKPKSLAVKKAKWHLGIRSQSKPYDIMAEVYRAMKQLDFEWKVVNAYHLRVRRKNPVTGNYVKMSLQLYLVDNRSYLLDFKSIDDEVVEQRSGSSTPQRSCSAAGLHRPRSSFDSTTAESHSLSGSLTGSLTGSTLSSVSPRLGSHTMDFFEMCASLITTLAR

CN(C)C(=N)NC(=N)N.Cl [METFORMIN HYDROCHLORIDE]
IC50 (MDA-MB-231 [1]): 58.4 mM | Activity (MDA-MB-231 [2]): 0.5% | Activity (MDA-MB-231 [3]): 1.8% | Activity (Mus musculus [4]): Non-toxic | IC50 (Hs-578T [5]): 26.8 mM | Activity (MDA-MB-231 [6]): 15.3% | viability at 10000 µM (MDA-MB-231 [7]): 82.4%

CCCc1ccccc1Nc1nc(N)nc(N(C)C)n1.Cl
Ratio (MDA-MB-231 [8]): 5 | inhibition in vivo at 50 mg/kg (MDA-MB-231 [9]): 17.4% | Ratio (Hs-578T [10]): 100 | IC50 (MDA-MB-231 [1]): 0.28 mM | Ratio [11]: 100 | Activity (MDA-MB-231 [12]): 3.1% | viability at 100 µM (MDA-MB-231 [13]): 78.4% | inhibition in vivo at 25 mg/kg (MDA-MB-231 [14]): 6.2% | Activity (Hs-578T [15]): Dose-dependent effect | Activity (MDA-MB-231 [16]): 17% | Activity [17]: Active | Activity (Mus musculus [18]): Non-toxic | Activity (Hs-578T [19]): Dose-dependent effect | Activity (Hs-578T [20]): inactive | Ratio [21]: 100 | Activity (MDA-MB-231 [22]): 1.6% | IC50 (Hs-578T [5]): 0.28 mM | inhibition at 200 µM (Hs-578T [23]): 36.6% | Ratio IC50 (Hs-578T [24]): 100 | inhibition in vivo at 100 mg/kg (MDA-MB-231 [25]): 27.9% | inhibition [26]: Active

CN(C)C(=N)NC(=N)N.NCCCC(=O)O [listing 1 of 2 here]
Activity (Hs-578T [27]): Dose-dependent effect

CC(C)C[C@H](CN)CC(=O)O.CN(C)C(=N)NC(=N)N [METFORMIN PREGABALIN SALT]
IC50 (MDA-MB-231 [1]): 17.7 mM | inhibition at 5000 µM (Hs-578T [28]): 64.6% | IC50 (Hs-578T [5]): 7.2 mM

N=C(N)NC(=N)NCCc1ccccc1 [PHENFORMIN ACETIC ACID SALT]
IC50 (MDA-MB-231 [1]): 1.68 mM | IC50 (Hs-578T [5]): 0.9 mM

CN(C)C(=N)NC(=N)N.NCC1(CC(=O)O)CCCCC1 [METFORMIN GABAPENTIN SALT]
IC50 (MDA-MB-231 [1]): 16.1 mM | inhibition at 5000 µM (Hs-578T [28]): 73.6% | IC50 (Hs-578T [5]): 4 mM

CN(C)C(=N)NC(=N)N
inhibition [29]: Active | Activity (Hs-578T [30]): inactive | inhibition (Hs-578T [31]): inactive | inhibition (Hs-578T [32]): Active | Activity (Hs-578T [15]): Dose-dependent effect | Activity (Hs-578T [19]): Dose-dependent effect | Activity [33]: Active

CN(C)C(=N)NC(=N)N.NCCCC(=O)O [listing 2 of 2 here]
IC50 (MDA-MB-231 [1]): 41.5 mM | inhibition at 5000 µM (Hs-578T [28]): 43.6% | IC50 (Hs-578T [5]): 9.1 mM
